Data on 43 compounds can be found in ChEMBL document CHEMBL1135664, “Structure-activity relationships of 1-alkyl-5-(3,4-dichlorophenyl)- 5-[2-[(3-substituted)-1-azetidinyl]ethyl]-2-piperidones. 1. Selective antagonists of the neurokinin-2 receptor” (J Med Chem, 2002).

For one test, the target named is T1, Substance-K receptor (Oryctolagus cuniculus, UniProt P79218).
T1 sequence (P79218 whole entry): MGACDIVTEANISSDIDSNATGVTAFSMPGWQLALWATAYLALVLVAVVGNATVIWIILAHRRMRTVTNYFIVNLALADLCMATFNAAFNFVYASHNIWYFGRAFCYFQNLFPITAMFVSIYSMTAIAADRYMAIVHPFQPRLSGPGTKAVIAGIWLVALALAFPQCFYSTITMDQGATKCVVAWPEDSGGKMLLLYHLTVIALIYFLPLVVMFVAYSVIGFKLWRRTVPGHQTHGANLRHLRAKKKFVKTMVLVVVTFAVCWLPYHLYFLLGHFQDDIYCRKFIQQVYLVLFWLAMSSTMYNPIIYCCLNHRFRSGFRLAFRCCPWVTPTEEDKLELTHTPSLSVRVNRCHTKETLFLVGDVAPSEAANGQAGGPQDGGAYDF
The experiment in a line: Functional potency against Tachykinin receptor 2 (NK2) in rabbit pulmonary artery assay. The conditions noted are these: read-out: pA2 (converted). The essentials: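 Rabbit pulmonary artery preparation; antagonism of contractions evoked by the selective NK2 agonist [β-ala8]NKA(4–10); result expressed as pA2. Each determination n ≥ 2, every experiment run in triplicate.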

The species entered for the next test is Homo sapiens. The experiment in a line: In vitro microsomal stability in human liver microsomes (HLM). The test is classed as functional. (Microsomes from liver hold many membrane-bound enzymes, among them those of drug oxidation.)

Consider `O=C1CCC(CCN2CC(N3CCS(=O)(=O)CC3)C2)(c2ccc(Cl)c(Cl)c2)CN1Cc1ccccc1` (stereo not drawn), for which the Kb on Substance-K receptor is 1.26 nM.
Same read-out and setting: the value for `O=C1CCC(CCN2CC(N3CCSCC3)C2)(c2ccc(Cl)c(Cl)c2)CN1Cc1ccccc1` (stereo not drawn) was 1 nM.
In the case of `NC1CCN(C2CN(CCC3(c4ccc(Cl)c(Cl)c4)CCC(=O)N(CC4CC4)C3)C2)CC1` (stereo not drawn), the Kb on Substance-K receptor was 2 nM. In the test filed under Homo sapiens, this compound came in with a half-life of 30 min.
As for `O=C1CCC(CCN2CC(N3C4CCC3CC(O)C4)C2)(c2ccc(Cl)c(Cl)c2)CN1Cc1ccccc1` (stereo not drawn), the Kb on Substance-K receptor is 0.631 nM.
On the same count and under the same terms, the value for `O=C1CCC(CCN2CC(N3CCCC(O)C3)C2)(c2ccc(Cl)c(Cl)c2)CN1Cc1ccccc1` (stereo not drawn) was 2 nM; that for `NC(=O)N1CCN(C2CN(CCC3(c4ccc(Cl)c(Cl)c4)CCC(=O)N(CC4CC4)C3)C2)CC1` (stereo not drawn) was 5.01 nM.
For `O=C1CCC(CCN2CCC(O)(c3ccccc3)CC2)(c2ccc(Cl)c(Cl)c2)CN1Cc1ccccc1` (stereo not drawn), on Substance-K receptor, the Kb was 1.26 nM. The same compound had a half-life in the test filed under Homo sapiens of 30 min.
As to `O=C1CCC(CCN2CC(N3CCC(O)C3)C2)(c2ccc(Cl)c(Cl)c2)CN1Cc1ccccc1` (stereo not drawn), the Kb at Substance-K receptor is 2 nM.
On to `CCOC1CCN(C2CN(CCC3(c4ccc(Cl)c(Cl)c4)CCC(=O)N(CC4CC4)C3)C2)CC1` (stereo not drawn), for which, on Substance-K receptor, the Kb was 6.31 nM.
Same read-out and setting: with `O=C1CCC(CCN2CC(N3CCC(O)CC3)C2)(c2ccc(Cl)c(Cl)c2)CN1CC1CC1` (stereo not drawn) the figure was 1.58 nM; with `Cc1ccccc1CN1CC(CCN2CC(N3CCOCC3)C2)(c2ccc(Cl)c(Cl)c2)CCC1=O` (stereo not drawn), 0.501 nM.
In the case of `Cc1cccc(CN2CC(CCN3CC(N4CCOCC4)C3)(c3ccc(Cl)c(Cl)c3)CCC2=O)c1` (stereo not drawn), the Kb on Substance-K receptor is 2.51 nM.
With `CS(=O)(=O)N1CCN(C2CN(CCC3(c4ccc(Cl)c(Cl)c4)CCC(=O)N(Cc4ccccc4)C3)C2)CC1` (stereo not drawn), the Kb at Substance-K receptor was 0.631 nM.
`CN1CCN(C2CN(CCC3(c4ccc(Cl)c(Cl)c4)CCC(=O)N(Cc4ccccc4)C3)C2)CC1` (stereo not drawn): the Kb at Substance-K receptor is 15.8 nM.
For the compound `O=C1CCC(CCN2CC(N3CCOCC3)C2)(c2ccc(Cl)c(Cl)c2)CN1CC1CCCCC1` (stereo not drawn), on Substance-K receptor, the Kb was 1.26 nM. For the same compound, the half-life in the test listed under Homo sapiens turned out to be 70 min.
For `CN(CCO)C1CN(CCC2(c3ccc(Cl)c(Cl)c3)CCC(=O)N(Cc3ccccc3)C2)C1` (stereo not drawn), on Substance-K receptor, the Kb is 3.16 nM.
Turning to `O=C1CCC(CCN2CC(N3CCCOCC3)C2)(c2ccc(Cl)c(Cl)c2)CN1Cc1ccccc1` (stereo not drawn), the Kb on Substance-K receptor was 2 nM.
The same measure, in the same setting: with `CS(=O)(=O)NC1CCN(C2CN(CCC3(c4ccc(Cl)c(Cl)c4)CCC(=O)N(CC4CC4)C3)C2)CC1` (stereo not drawn) the figure was 10 nM; with `O=C1CCC(CCN2CC(N3CC[S+]([O-])CC3)C2)(c2ccc(Cl)c(Cl)c2)CN1Cc1ccccc1` (stereo not drawn), 0.631 nM.
Turning to `O=C1CC[C@@](CCN2CC(N3CCOCC3)C2)(c2ccc(Cl)c(Cl)c2)CN1CC1CCCCC1`, the Kb on Substance-K receptor was 631 nM. The compound also had a half-life in the test filed under Homo sapiens of 84 min.
As to `CNS(=O)(=O)N1CCN(C2CN(CCC3(c4ccc(Cl)c(Cl)c4)CCC(=O)N(CC4CC4)C3)C2)CC1` (stereo not drawn), on Substance-K receptor, the Kb was 3.16 nM.
For the compound `CC(=O)NC1(c2ccccc2)CCN(C2CN(CCC3(c4ccc(Cl)c(Cl)c4)CCC(=O)N(CC4CC4)C3)C2)CC1` (stereo not drawn), the Kb on Substance-K receptor is 3.16 nM.
Same read-out and setting: with `O=C1CCC(CCN2CC(N3CCOCC3)C2)(c2ccc(Cl)c(Cl)c2)CN1` (stereo not drawn) the figure was > 10000 nM.
Regarding `NS(=O)(=O)N1CCN(C2CN(CCC3(c4ccc(Cl)c(Cl)c4)CCC(=O)N(CC4CC4)C3)C2)CC1` (stereo not drawn), the Kb at Substance-K receptor was 1.26 nM. In the test listed under Homo sapiens, the half-life was > 120 min.
Regarding `O=C1CCC(CCN2CC(N3CCOCC3)C2)(c2ccc(Cl)c(Cl)c2)CN1Cc1ccccc1` (stereo not drawn), the Kb at Substance-K receptor was 0.501 nM. The compound also displayed a half-life in the test listed under Homo sapiens of 70 min.
Take `O=C1CCC(CCN2CC(N3CCNCC3)C2)(c2ccc(Cl)c(Cl)c2)CN1CC1CC1` (stereo not drawn): the Kb on Substance-K receptor was 12.6 nM.
On the same count and under the same terms, the value for `O=C1CCC(CCN2CC(N3CCC(O)CC3)C2)(c2ccc(Cl)c(Cl)c2)CN1Cc1ccccc1` (stereo not drawn) was 0.0794 nM; that for `O=C1CCC(CCN2CC(N3CCOCC3)C2)(c2ccc(Cl)c(Cl)c2)CN1Cc1ccncc1` (stereo not drawn) was 100 nM; that for `O=C1CCC(CCN2CC(N3CCOCC3=O)C2)(c2ccc(Cl)c(Cl)c2)CN1Cc1ccccc1` (stereo not drawn) was 2.51 nM.
With `O=C(O)C1CCN(C2CN(CCC3(c4ccc(Cl)c(Cl)c4)CCC(=O)N(CC4CC4)C3)C2)CC1` (stereo not drawn), the Kb on Substance-K receptor is 0.398 nM.
On to `O=C1CCC(CCN2CC(N3CCOCC3)C2)(c2ccc(Cl)c(Cl)c2)CN1CC1CC1` (stereo not drawn), for which the Kb on Substance-K receptor was 7.94 nM. For the same compound, the half-life in the test listed under Homo sapiens was determined as 120 min.
As for `O=C1CC[C@](CCN2CC(N3CCOCC3)C2)(c2ccc(Cl)c(Cl)c2)CN1CC1CCCCC1`, in the test listed under Homo sapiens, the half-life was determined as 14 min.
Consider `O=C1CCC(CCN2CC(N3CCOCC3)C2)(c2ccc(Cl)c(Cl)c2)CN1Cc1ccc(F)cc1` (stereo not drawn), for which the Kb at Substance-K receptor was 20 nM.
Same read-out and setting: with `O=C1CCN(C2CN(CCC3(c4ccc(Cl)c(Cl)c4)CCC(=O)N(CC4CC4)C3)C2)CC1` (stereo not drawn) the figure was 1.26 nM.
As for `O=C1CCC(CCN2CC(N3CCOCC3)C2)(c2ccc(Cl)c(Cl)c2)CN1C1CCCCC1` (stereo not drawn), the Kb at Substance-K receptor is 0.126 nM. Moreover, the half-life in the test filed under Homo sapiens is < 10 min.
In the case of `CC(=O)N1CCN(C2CN(CCC3(c4ccc(Cl)c(Cl)c4)CCC(=O)N(Cc4ccccc4)C3)C2)CC1` (stereo not drawn), the Kb at Substance-K receptor is 1.58 nM.
For the compound `O=C1CCC(CCN2CC(N3CCOC(c4ccccc4)C3)C2)(c2ccc(Cl)c(Cl)c2)CN1Cc1ccccc1` (stereo not drawn), on Substance-K receptor, the Kb was 10 nM.
The same measure, in the same setting: with `CN(C)S(=O)(=O)N1CCN(C2CN(CCC3(c4ccc(Cl)c(Cl)c4)CCC(=O)N(CC4CC4)C3)C2)CC1` (stereo not drawn) the figure was 10 nM; with `O=C1CCC(CCN2CC(N3CCNCC3)C2)(c2ccc(Cl)c(Cl)c2)CN1Cc1ccccc1` (stereo not drawn), 5.01 nM.
Regarding `CN(CC(CCN1CCC(O)(c2ccccc2)CC1)c1ccc(Cl)c(Cl)c1)C(=O)c1ccccc1` (stereo not drawn), the Kb at Substance-K receptor was 0.316 nM. In addition, in the test filed under Homo sapiens, the half-life was < 10 min.
Take `Cc1ccc(CN2CC(CCN3CC(N4CCOCC4)C3)(c3ccc(Cl)c(Cl)c3)CCC2=O)cc1` (stereo not drawn): the Kb at Substance-K receptor was 6.31 nM.
`CC(=O)NC1CCN(C2CN(CCC3(c4ccc(Cl)c(Cl)c4)CCC(=O)N(CC4CC4)C3)C2)CC1` (stereo not drawn): the Kb at Substance-K receptor is 15.8 nM.
In the case of `CS(=O)(=O)N1CCN(C2CN(CCC3(c4ccc(Cl)c(Cl)c4)CCC(=O)N(CC4CC4)C3)C2)CC1` (stereo not drawn), the Kb at Substance-K receptor is 3.16 nM. In the test listed under Homo sapiens, the half-life was < 10 min.

By half-life is commonly meant the time in which the quantity being followed falls by half. A high value points to slow decline.
